Bounds are passed on as bounds.

By IC50 is commonly meant the midpoint of a concentration-inhibition curve.

The first test addresses T1, hHDAC6 (Homo sapiens, UniProt Q9UBN7).
T1 sequence (Q9UBN7 1-1215): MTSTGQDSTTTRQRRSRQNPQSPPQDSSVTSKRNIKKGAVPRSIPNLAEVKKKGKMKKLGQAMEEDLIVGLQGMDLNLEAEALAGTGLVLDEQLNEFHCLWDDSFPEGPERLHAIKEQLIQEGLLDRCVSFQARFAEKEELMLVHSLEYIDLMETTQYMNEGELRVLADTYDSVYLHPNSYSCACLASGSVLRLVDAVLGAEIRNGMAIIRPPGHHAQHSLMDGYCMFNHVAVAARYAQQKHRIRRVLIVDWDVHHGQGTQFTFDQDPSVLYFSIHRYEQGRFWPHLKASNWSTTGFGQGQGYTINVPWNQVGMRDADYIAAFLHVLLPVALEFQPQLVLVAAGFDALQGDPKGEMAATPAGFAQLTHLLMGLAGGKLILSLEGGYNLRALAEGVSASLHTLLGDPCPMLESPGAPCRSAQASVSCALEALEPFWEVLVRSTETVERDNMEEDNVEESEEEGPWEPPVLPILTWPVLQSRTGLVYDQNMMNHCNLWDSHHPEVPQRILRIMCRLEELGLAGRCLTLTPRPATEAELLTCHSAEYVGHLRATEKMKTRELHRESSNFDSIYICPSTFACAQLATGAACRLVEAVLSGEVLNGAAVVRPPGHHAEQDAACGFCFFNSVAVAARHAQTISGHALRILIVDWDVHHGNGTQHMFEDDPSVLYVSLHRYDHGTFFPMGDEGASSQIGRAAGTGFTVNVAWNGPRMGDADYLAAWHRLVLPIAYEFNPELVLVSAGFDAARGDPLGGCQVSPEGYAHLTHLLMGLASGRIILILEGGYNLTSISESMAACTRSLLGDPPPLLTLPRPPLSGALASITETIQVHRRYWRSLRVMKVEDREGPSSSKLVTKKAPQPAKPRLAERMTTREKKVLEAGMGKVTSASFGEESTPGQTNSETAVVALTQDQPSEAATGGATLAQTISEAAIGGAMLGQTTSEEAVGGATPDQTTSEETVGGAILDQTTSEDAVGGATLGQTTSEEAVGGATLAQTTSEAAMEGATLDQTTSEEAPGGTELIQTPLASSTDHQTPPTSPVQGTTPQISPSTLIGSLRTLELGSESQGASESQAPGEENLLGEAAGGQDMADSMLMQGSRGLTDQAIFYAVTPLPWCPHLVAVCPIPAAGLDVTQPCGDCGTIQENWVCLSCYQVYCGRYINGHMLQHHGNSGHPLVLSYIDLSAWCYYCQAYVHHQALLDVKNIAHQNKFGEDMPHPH
In words: biochemical.
Conditions: not given
As to `O=C(NO)c1ccc(CNCc2c[nH]c3ccccc23)cc1` [Compound 2a, 4-((((1H-indol-3-yl)methyl)amino)methyl)-N-hydroxybenzamide], the IC50 came to 0.037 ± 0.002 µM.

Take `O=C(NO)c1ccc(N2CCN(Cc3c[nH]c4ccccc34)CC2)cc1` [Compound 2b, 4-(4-((1H-indol-3-yl)methyl)piperazin-1-yl)-N-hydroxybenzamide]: the IC50 was determined as 0.073 ± 0.003 µM.

The next test concerns the target T2, drHDAC10 (Danio rerio, UniProt F1QCV2).
T2 sequence (F1QCV2 1-675): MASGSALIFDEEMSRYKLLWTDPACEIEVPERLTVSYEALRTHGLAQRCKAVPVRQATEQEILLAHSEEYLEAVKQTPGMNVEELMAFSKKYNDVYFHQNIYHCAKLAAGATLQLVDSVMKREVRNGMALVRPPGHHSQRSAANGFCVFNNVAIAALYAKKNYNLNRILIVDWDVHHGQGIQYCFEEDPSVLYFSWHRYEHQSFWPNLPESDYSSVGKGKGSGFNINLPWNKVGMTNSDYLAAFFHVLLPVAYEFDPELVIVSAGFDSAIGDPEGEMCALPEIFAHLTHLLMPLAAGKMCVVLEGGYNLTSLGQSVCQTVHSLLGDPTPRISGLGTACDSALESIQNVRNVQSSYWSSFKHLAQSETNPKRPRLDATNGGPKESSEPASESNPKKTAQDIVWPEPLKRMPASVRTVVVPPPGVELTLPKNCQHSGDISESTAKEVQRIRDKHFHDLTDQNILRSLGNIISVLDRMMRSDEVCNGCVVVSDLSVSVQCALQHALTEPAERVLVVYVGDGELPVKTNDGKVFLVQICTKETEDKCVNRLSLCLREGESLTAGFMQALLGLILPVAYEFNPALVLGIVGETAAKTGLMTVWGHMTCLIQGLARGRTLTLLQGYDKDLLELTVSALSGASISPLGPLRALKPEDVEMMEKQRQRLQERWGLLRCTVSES
In words: Enzymatic in vitro HDAC10 inhibition assay. It counts as biochemical, zebrafish.
Conditions: not given
A digest of the protocol: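 Recombinant wild-type drHDAC10 (5 nM final) was preincubated 5 min with test compound at various concentrations in 20 mM HEPES pH 7.4 with 0.5 mg/mL BSA. The reaction was started with 50 µM Ac-spermidine-AMC and incubated 25 min at 25 °C. A stop solution containing 16 mM NDA derivatized the released primary amine. Fluorescence was read at λex 330 nm and λem 390 nm.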
The molecule `O=C(NO)c1ccc(CNCc2c[nH]c3ccccc23)cc1` [Compound 2a, 4-((((1H-indol-3-yl)methyl)amino)methyl)-N-hydroxybenzamide] showed an IC50 of 0.00041 ± 2e-05 µM.

As to `O=C(NO)c1ccc(N2CCN(Cc3c[nH]c4ccccc34)CC2)cc1` [Compound 2b, 4-(4-((1H-indol-3-yl)methyl)piperazin-1-yl)-N-hydroxybenzamide], inhibition was half-maximal at 0.002 ± 0.0001 µM (IC50).

The same test, now with this note: ratio of HDAC6 to HDAC10 IC50.
On to `O=C(NO)c1ccc(CNCc2c[nH]c3ccccc23)cc1` [Compound 2a, 4-((((1H-indol-3-yl)methyl)amino)methyl)-N-hydroxybenzamide], for which the “selectivity of HDAC10 over HDAC6” value is on record as “approximately 90 fold”.

In another test the test system is Vero kidney cells. In words: Cytotoxicity, WST-8 cell viability, non-cancer kidney cells. It counts as cell-based. As to conditions: Chlorocebus sabaeus, Vero, 48 h, read-out: Kidney cells IC50 Vero. The method in brief: (§1)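 Cells were seeded at 10,000 cells/well and grown for 24 h. Test compounds were dissolved in DMSO, diluted in medium and added at 80, 40, 20 and 10 µM. Cells were then incubated for 48 h. Viability was read with WST-8 plus 1-methoxy PMS as formazan absorbance at 450 nm. Controls were doxorubicin (positive) and 0.25% DMSO (vehicle). IC50 came from concentration-response curves, mean ± SD (n = 3).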
In general terms: Tetrazolium dyes change colour on reduction, which living cells bring about.
`O=C(NO)c1ccc(CNCc2c[nH]c3ccccc23)cc1` [Compound 2a, 4-((((1H-indol-3-yl)methyl)amino)methyl)-N-hydroxybenzamide]: the IC50 was 62.6 ± 2.39 µM.

Consider `O=C(NO)c1ccc(N2CCN(Cc3c[nH]c4ccccc34)CC2)cc1` [Compound 2b, 4-(4-((1H-indol-3-yl)methyl)piperazin-1-yl)-N-hydroxybenzamide], for which the half-maximal inhibitory concentration (IC50) stood at 5.99 ± 0.4 µM.

A further test deals with BT-549 (breast carcinoma). In words: Cytotoxicity, WST-8 cell viability. As to conditions: Homo sapiens, BT-549, 48 h, read-out: Cancer cell lines IC50 BT-549. It counts as cell-based, human. A digest of the protocol: as §1
On to `O=C(NO)c1ccc(CNCc2c[nH]c3ccccc23)cc1` [Compound 2a, 4-((((1H-indol-3-yl)methyl)amino)methyl)-N-hydroxybenzamide], for which the IC50 is over 80 µM.

Regarding `O=C(NO)c1ccc(N2CCN(Cc3c[nH]c4ccccc34)CC2)cc1` [Compound 2b, 4-(4-((1H-indol-3-yl)methyl)piperazin-1-yl)-N-hydroxybenzamide], the IC50 came to 16.8 ± 3.63 µM.

The subject of another test is SK-OV-3 (ovarian carcinoma). Description: Cytotoxicity, WST-8 cell viability. It counts as cell-based, human. As to conditions: Homo sapiens, SK-OV-3, 48 h, read-out: Cancer cell lines IC50 SK-OV-3. The method in brief:
as §1
Regarding `O=C(NO)c1ccc(CNCc2c[nH]c3ccccc23)cc1` [Compound 2a, 4-((((1H-indol-3-yl)methyl)amino)methyl)-N-hydroxybenzamide], the IC50 was 61 ± 14.4 µM.

`O=C(NO)c1ccc(N2CCN(Cc3c[nH]c4ccccc34)CC2)cc1` [Compound 2b, 4-(4-((1H-indol-3-yl)methyl)piperazin-1-yl)-N-hydroxybenzamide]: the IC50 worked out at 11.4 ± 4.04 µM.

A further test deals with T3, hHDAC8 (Homo sapiens, UniProt Q9BY41).
T3 sequence (Q9BY41 1-377): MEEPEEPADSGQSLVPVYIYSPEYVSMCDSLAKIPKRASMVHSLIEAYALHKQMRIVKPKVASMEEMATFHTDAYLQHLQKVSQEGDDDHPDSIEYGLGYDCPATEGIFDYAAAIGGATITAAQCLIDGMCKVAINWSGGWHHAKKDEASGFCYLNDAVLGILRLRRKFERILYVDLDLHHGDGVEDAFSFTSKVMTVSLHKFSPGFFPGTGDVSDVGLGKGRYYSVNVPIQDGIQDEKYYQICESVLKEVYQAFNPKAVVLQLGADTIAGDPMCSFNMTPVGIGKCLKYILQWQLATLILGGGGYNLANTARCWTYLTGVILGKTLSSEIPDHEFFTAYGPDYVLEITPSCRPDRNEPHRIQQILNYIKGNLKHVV
In words: biochemical. It counts as biochemical.
Conditions: not given
For the molecule `O=C(NO)c1ccc(CNCc2c[nH]c3ccccc23)cc1` [Compound 2a, 4-((((1H-indol-3-yl)methyl)amino)methyl)-N-hydroxybenzamide], it took 0.35 ± 0.02 µM to reach half-maximal inhibition (IC50).

Turning to `O=C(NO)c1ccc(N2CCN(Cc3c[nH]c4ccccc34)CC2)cc1` [Compound 2b, 4-(4-((1H-indol-3-yl)methyl)piperazin-1-yl)-N-hydroxybenzamide], 0.074 ± 0.006 µM corresponded to half-maximal inhibition (IC50).

In another test the target is hHDAC1 (Homo sapiens, UniProt Q13547). Description: biochemical. It counts as biochemical.
hHDAC1, sequence (Q13547 whole entry): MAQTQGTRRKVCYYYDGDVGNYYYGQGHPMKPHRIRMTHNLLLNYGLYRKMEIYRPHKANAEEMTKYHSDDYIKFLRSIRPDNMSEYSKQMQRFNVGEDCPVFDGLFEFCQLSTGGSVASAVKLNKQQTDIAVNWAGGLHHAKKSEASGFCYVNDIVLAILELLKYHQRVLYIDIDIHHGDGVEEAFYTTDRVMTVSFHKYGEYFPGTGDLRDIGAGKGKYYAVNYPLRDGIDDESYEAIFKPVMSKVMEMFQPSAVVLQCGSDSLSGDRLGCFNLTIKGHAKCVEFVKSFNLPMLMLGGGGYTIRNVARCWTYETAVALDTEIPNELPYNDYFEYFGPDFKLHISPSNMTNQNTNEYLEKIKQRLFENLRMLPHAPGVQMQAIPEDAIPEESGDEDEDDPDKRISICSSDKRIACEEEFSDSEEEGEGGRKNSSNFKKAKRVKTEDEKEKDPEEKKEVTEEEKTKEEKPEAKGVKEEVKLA
Conditions: not given
Molecule `O=C(NO)c1ccc(CNCc2c[nH]c3ccccc23)cc1` [Compound 2a, 4-((((1H-indol-3-yl)methyl)amino)methyl)-N-hydroxybenzamide] returned an IC50 of 4.5 ± 0.2 µM.

The same test, now with this note: inhibitor at 1 µM.
Regarding `O=C(NO)c1ccc(N2CCN(Cc3c[nH]c4ccccc34)CC2)cc1` [Compound 2b, 4-(4-((1H-indol-3-yl)methyl)piperazin-1-yl)-N-hydroxybenzamide], the “hHDAC1 % @1 µM” value came to 48.4%.

Still in this test, the particulars now being: inhibitor at 10 µM.
As for `O=C(NO)c1ccc(N2CCN(Cc3c[nH]c4ccccc34)CC2)cc1` [Compound 2b, 4-(4-((1H-indol-3-yl)methyl)piperazin-1-yl)-N-hydroxybenzamide], the “hHDAC1 % @10 µM” value was 90.6%.

In the next test the test system is SK-MEL (melanoma). In words: Cytotoxicity, WST-8 cell viability. It counts as cell-based, human. As to conditions: Homo sapiens, 48 h, read-out: Cancer cell lines IC50 SK-MEL. A digest of the protocol: as §1
As for `O=C(NO)c1ccc(CNCc2c[nH]c3ccccc23)cc1` [Compound 2a, 4-((((1H-indol-3-yl)methyl)amino)methyl)-N-hydroxybenzamide], the IC50 was over 80 µM.

`O=C(NO)c1ccc(N2CCN(Cc3c[nH]c4ccccc34)CC2)cc1` [Compound 2b, 4-(4-((1H-indol-3-yl)methyl)piperazin-1-yl)-N-hydroxybenzamide]: the IC50 came to 26 ± 3.62 µM.

The next test concerns KB (epidermal carcinoma). In words: Cytotoxicity, WST-8 cell viability. As to conditions: Homo sapiens, 48 h, read-out: Cancer cell lines IC50 KB. It counts as cell-based, human. The method in brief:
as §1
Consider `O=C(NO)c1ccc(CNCc2c[nH]c3ccccc23)cc1` [Compound 2a, 4-((((1H-indol-3-yl)methyl)amino)methyl)-N-hydroxybenzamide], for which the IC50 is 72.8 ± 2.4 µM.

For the molecule `O=C(NO)c1ccc(N2CCN(Cc3c[nH]c4ccccc34)CC2)cc1` [Compound 2b, 4-(4-((1H-indol-3-yl)methyl)piperazin-1-yl)-N-hydroxybenzamide], the IC50 is 12.1 ± 1.41 µM.

Values taken from publication PMC12475083 (Scientific Reports, 2025).
